# Experimental data as given in ChEMBL document CHEMBL1138269, “Antimicrobial lexitropsins containing amide, amidine, and alkene linking groups” (J Med Chem, 2007).
# The source made the active and inactive calls. The calls are words filed in the database; no cut-off is given here.
# Assays:
# Staphylococcus aureus [1] = test: Antibacterial activity against methicillin-resistant Staphylococcus aureus clinical isolate 1; type: functional
# Outline: (§1)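 Broth microdilution MIC against clinical S. aureus isolates (incl. MRSA), run per NCCLS guidelines in 96-well plates. Test sample dissolved in sterile water to a 200 µg mL-1 working concentration, then doubling dilutions in Mueller-Hinton broth. Incubated at 37 °C, growth read visually plus resazurin indicator. MIC reported in µg/mL.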
# Staphylococcus aureus [2] = test: Antibacterial activity against methicillin-resistant Staphylococcus aureus clinical isolate 5; type: functional; outline: as §1
# Staphylococcus aureus [3] = test: Antibacterial activity against methicillin-resistant Staphylococcus aureus clinical isolate 2; type: functional; outline: as §1
# Aspergillus niger = test: Antifungal activity against Aspergillus niger IMI 149007; type: functional
# Outline: (§2)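 Antifungal microdilution in Sabouraud broth. Test sample at 200 µg mL-1 working solution in sterile water was serially doubled down successive rows. Incubation was at 25 °C, followed by visual growth check and addition of resazurin indicator. Read-out is MIC in µg mL-1.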
# Enterococcus faecalis = test: Antibacterial activity against Streptococcus faecalis NCTC 775; type: functional; conditions: Enterococcus faecalis, NCTC 775; read-out: MIC
# Outline: (§3)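 Broth microdilution in Mueller-Hinton broth. Samples were dissolved in sterile water to 200 µg mL-1 as the working solution and doubling dilutions were made across rows. Plates were incubated at 37 °C and inspected visually, with resazurin added as growth indicator. MIC reported in µg mL-1.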
# L929 = test: Cytotoxicity against mouse L929 cells; type: cell-based
# Staphylococcus aureus [4] = test: Antibacterial activity against methicillin-resistant Staphylococcus aureus clinical isolate 3; type: functional; outline: as §1
# Staphylococcus aureus [5] = test: Antibacterial activity against methicillin-sensitive Staphylococcus aureus NCTC 6571; type: functional; conditions: Staphylococcus aureus, NCTC 6571; read-out: MIC; outline: as §3
# HS27 = test: Cytotoxicity against human HS27 cells; type: cell-based
# Staphylococcus aureus [6] = test: Antibacterial activity against Staphylococcus aureus LS1 in mouse at 20 mg/kg, ip; type: functional, organism-based; design: dose 20 mg/kg
# Outline: (§4)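 Mice of 18-22 g, five per group, were inoculated intravenously with 50 million cfu of S. aureus LS-1, which causes bacteraemia and then joint localization within 3-4 days. A single dose (groups at 60, 40, 20 or 10 mg/kg) was given iv or ip. Joint inflammation was scored, with caliper measurement of affected joint diameter.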
# [7] = tested on: Mycolicibacterium fortuitum; test: Antibacterial activity against Mycobacterium fortuitum NCTC 10394; type: functional; outline: as §3
# Candida albicans = test: Antifungal activity against Candida albicans NCPF 3179; type: functional; conditions: Candida albicans; read-out: MIC; outline: as §2
# Staphylococcus aureus [8] = test: Antibacterial activity against methicillin-resistant Staphylococcus aureus clinical isolate 4; type: functional; outline: as §1
# [9] = Cytotoxicity against human TE671 cells; type: cell-based; conditions: te-671
# H9c2 = test: Cytotoxicity against rat H9C2 cells; type: cell-based
# Staphylococcus aureus [10] = test: Antibacterial activity against Staphylococcus aureus LS1 in mouse at 40 mg/kg, ip; type: functional, organism-based; design: dose 40 mg/kg; outline: as §4
# A-375 = test: Cytotoxicity against human A375 cells; type: cell-based
# Jurkat = test: Cytotoxicity against human Jurkat cells; type: cell-based
Compound,MIC (Staphylococcus aureus [1]) [µg/mL],MIC (Staphylococcus aureus [2]) [µg/mL],MIC (Staphylococcus aureus [3]) [µg/mL],MIC (Aspergillus niger) [µg/mL],MIC (Enterococcus faecalis) [µg/mL],Activity (L929),MIC (Staphylococcus aureus [4]) [µg/mL],MIC (Staphylococcus aureus [5]) [µg/mL],Activity (HS27),Activity (Staphylococcus aureus [6]),MIC [7] [µg/mL],MIC (Candida albicans) [µg/mL],MIC (Staphylococcus aureus [8]) [µg/mL],Activity [9],Activity (H9c2),Activity (Staphylococcus aureus [10]),Activity (A-375),Activity (Jurkat)
Cn1cc(NC(=O)c2cc(NC(=O)c3ccc(/C=C/c4cnc5ccccc5c4)cc3)cn2C)cc1C(=O)NCCN1CCOCC1 [MGB-BP-3],0.12,0.12,0.25,25,25,Non-toxic,0.12,3,Non-toxic,Active,50,50,0.25,–,–,–,–,–
COc1cccc(/C=C/c2cccc(C(=O)Nc3cc(C(=O)Nc4nc(C(=O)NCCCN(C)C)c(CCC(C)C)s4)n(C)c3)c2)c1,32,32,32,> 50,> 50,–,32,> 50,–,–,> 50,> 50,32,–,–,–,–,–
CC(=N)Nc1cc(C(=O)Nc2cc(C(=O)Nc3nc(C(=O)NCCN4CCOCC4)c(C(C)C)s3)n(C)c2)n(C)c1,64,> 64,> 64,> 50,> 50,–,> 64,> 50,–,–,> 50,> 50,> 64,–,–,–,–,–
CN(C)CCCNC(=O)c1cc(NC(=O)c2cc(NC(=O)c3cc(NC(=N)c4ccc5ccccc5n4)cn3C)cn2C)cn1C,> 64,> 64,> 64,50,50,–,> 64,> 50,–,–,> 50,50,> 64,–,–,–,–,–
Cn1cccc1/C=C/c1ccc(C(=O)Nc2cc(C(=O)Nc3cc(C(=O)NCCN4CCOCC4)n(C)c3)n(C)c2)cc1,4,16,16,> 50,13,–,16,3,–,–,> 50,> 50,16,–,–,–,–,–
COc1cccc(C(=N)Nc2cc(C(=O)Nc3cc(C(=O)Nc4nc(C(=O)NCCN5CCOCC5)c(C(C)C)s4)n(C)c3)n(C)c2)c1,16,32,64,> 50,> 50,–,32,> 50,–,–,> 50,> 50,32,–,–,–,–,–
Cn1cc(NC(=O)c2cc(NC(=O)c3csc(/C=C/c4ccc5ccccc5n4)n3)cn2C)cc1C(=O)NCCN1CCOCC1,8,8,8,> 50,25,–,8,3,–,–,> 50,> 50,8,–,–,–,–,–
COc1ccc(/C=C/c2ccc(C(=O)Nc3cc(C(=O)Nc4cc(C(=O)NCCN5CCOCC5)n(C)c4)n(C)c3)cn2)cc1,0.5,0.5,4,50,6,Non-toxic,2,6,–,–,50,25,2,Non-toxic,Non-toxic,Active,Non-toxic,Non-toxic
CSc1ccc(/C=C/c2ccc3cc(C(=O)Nc4cc(C(=O)Nc5cc(C(=O)NCCN6CCOCC6)n(C)c5)n(C)c4)ccc3n2)cc1,4,> 64,> 64,> 50,> 50,–,> 64,> 50,–,–,> 50,> 50,> 64,–,–,–,–,–
CC(C)c1sc(NC(=O)c2cc(NC(=O)c3cc(NC=O)cn3C)cn2C)nc1C(=O)NCCN1CCOCC1,32,64,> 64,> 50,25,–,64,13,–,–,> 50,> 50,64,–,–,–,–,–
CN(C)CCCNC(=O)c1cc(NC(=O)c2cc(NC(=O)c3cc(/C=C/c4ccc([N+](=O)[O-])cc4)cn3C)cn2C)cn1C,> 64,> 64,> 64,> 50,50,–,> 64,50,–,–,> 50,> 50,> 64,–,–,–,–,–
Cn1cc(NC(=O)c2cc(NC(=O)c3cc(/C=C/c4ccc5ccccc5n4)cn3C)cn2C)cc1C(=O)NCCN1CCOCC1,4,16,64,> 50,13,–,64,13,–,–,> 50,> 50,32,–,–,–,–,–
CC(C)CCn1cc(NC(=O)c2cc(NC(=O)c3ccc4c(c3)OCO4)cn2C)cc1C(=O)Nc1cc(C(=O)NCCCN(C)C)n(C)c1,8,16,16,> 50,> 50,–,16,50,–,–,> 50,> 50,16,–,–,–,–,–
